# Laboratory results published in ChEMBL document CHEMBL1138907, “Synthesis, hydrolyses and dermal delivery of N-alkyl-N-alkyloxycarbonylaminomethyl (NANAOCAM) derivatives of phenol, imide and thiol containing drugs” (Bioorg Med Chem Lett, 2006).
# Tests used:
# [1] = Ratio for partition coefficient, log K in IPM to buffer at pH 4; format: physicochemical; conditions: IPM/pH 4.0 buffer
# [2] = Aqueous solubility of the compound; format: physicochemical; conditions: water
# [3] = Solubility in IPM; format: physicochemical
# [4] = Half life of the compound; format: ADME
# Outline: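 Hydrolysis in aqueous buffer, followed by UV absorbance in a cuvette at about 10^-5 M final substrate. For the phenol derivatives, runs were at 46 °C in pH 8.8 buffer because hydrolysis at 32 °C was too slow. Half-lives were taken from plots of log(A∞ − At), or its negative, versus time.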
# [5] = Dissociation constant, pKa of the compound; format: physicochemical
SMILES,log K [1],solubility [2] [µM],solubility [3] [µM],half-life [4] [h],pKa [5],"solubility ([3]; IPM, read-out: Solubility) [µM]"
CC(=O)Nc1ccc(O)cc1 [ACETAMINOPHEN],-1.72,100000,1910,,,
COC(=O)N(C)COc1ccc(C=O)cc1,,,,1.25,7.66,
COC(=O)N(C)COc1ccccc1C=O,,,,0.2,6.79,
COC(=O)N(C)Cn1cnc2c1c(=O)n(C)c(=O)n2C,-0.04,9330,,7,8.6,2690
COC(=O)N(C)CSc1[nH]cnc2ncnc1-2,0.03,1450,,0.317,7.5,1350
Cn1c(=O)c2[nH]cnc2n(C)c1=O.O [THEOPHYLLINE],-0.51,46000,,,,340
Sc1ncnc2nc[nH]c12 [MERCAPTOPURINE ANHYDROUS],-1.75,1120,,,,20

# Continued, values first:
log K [1],solubility [2] [µM],solubility [3] [µM],half-life [4] [h],pKa [5],"solubility ([3]; IPM, read-out: Solubility) [µM]",SMILES
,,,3.15,8.05,,COC(=O)N(C)COc1ccc(C(C)=O)cc1
,,,4.83,8.47,,COC(=O)c1ccc(OCN(C)C(=O)OC)cc1
,,,> 24,,,CCOC(=O)c1ccc(N(COc2ccc([N+](=O)[O-])cc2)C(=O)OC)cc1
,,,2.48,7.95,,COC(=O)N(C)COc1ccc(C#N)cc1
,,,8.65,,,COC(=O)N(COc1ccc([N+](=O)[O-])cc1)c1ccccc1
,,,0.00367,5.03,,COC(=O)N(C)COC(=O)c1ccc(N(C)C)cc1
-0.45,45700,,60,9.5,14100,COC(=O)N(C)COc1ccc(NC(C)=O)cc1
,,,6.67,,,COC(=O)N(COc1ccc([N+](=O)[O-])cc1)c1ccc(OC)cc1
,,,0.367,7.14,,COC(=O)N(C)COc1ccc([N+](=O)[O-])cc1
